Compounds with a hit are over-represented: about 2.3% of the library has one in this group of screens.
SUMO1-SIM PPI: modulators of SUMO1 protein-protein interactions, primary screen, biochemical, uHTS | Small ubiquitin-related modifier 1 (Homo sapiens), P63165 | SUMO1 binding to a labelled peptide, TR-FRET, 1 h | inhibition, % at 20 µM | actives 0.33% (n = 360,000) | AID 602429, 2012; in the data active = inhibition above about 37%
Scp1 inh: Scp-1 phosphatase inhibitors, primary screen, biochemical, colorimetric, uHTS; Carboxy-terminal domain RNA polymerase II polypeptide A small phosphatase 1 (Homo …; Recombinant Scp1, phosphopeptide, malachite green phosphate absorbance; inhibition, % at 20 µM; actives 0.88% (n = 340,000);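 active = inhibition above about 50% at 20 µM, limit read from the data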;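 also: plate controls were DMSO wells with enzyme for no effect and wells lacking enzyme for full effect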
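Test system – truncated SCP-1 phosphatase (76-261aa) · Reagent – Phosphorylated 17-residue peptide substrate · Incubation – 45 min room-temperature reaction, 5 min colour, 30 min stabiliser · Detection – colorimetric phosphate reagent with accelerator and stabiliser, absorbance at 630 nm · Measure – % inhibition at 20 µM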
DNMT1 block: human DNMT1 methyltransferase inhibitors, primary screen, biochemical, molecular beacon, fluorescence, HinP1I cleavage, uHTS. DNA (cytosine-5)-methyltransferase 1 (Homo sapiens), P26358. inhibition (reported as % activation of signal), % at 10 µM. actives 0.83% (n = 360,000); in the data active = inhibition above about 50%
STEP inh: STEP phosphatase inhibitors, primary screen, biochemical, fluorescence intensity, uHTS; Tyrosine-protein phosphatase non-receptor type 5 (Homo sapiens), P54829; recombinant STEP, OMFP fluorogenic substrate; inhibition, % at 20 µM; actives 0.25% (n = 360,000); AID 588621, 2011;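 active = inhibition at 20 µM, scaled per plate between control wells, above about 37%, limit read from the data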;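 also: 0% = DMSO with enzyme and substrate and 100% = substrate only without enzyme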
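medium = Bis-Tris buffer pH 6.0, 2.5 mM DTT, 0.005% Tween 20 | test system = STEP (striatal-enriched tyrosine phosphatase) enzyme, cell-free | measure = normalized % inhibition | compound dosing = 20 µM, 1% DMSO | also added = 25 µM OMFP | schedule = reaction 20 min, ambient temperature | measured by = fluorescence read at 480 nm ex / 540 nm em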
LMPTP inh: LMPTP phosphatase inhibitors, primary screen, biochemical, fluorescence intensity, uHTS; AID 651560, 2012; recombinant LMPTP-A, OMFP fluorogenic substrate; inhibition, % at 20 µM; actives 0.22% (n = 360,000); Low molecular weight phosphotyrosine protein phosphatase (Homo sapiens), P24666;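 active = compounds that cut the enzyme signal by at least half of the control window in the single-dose screen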;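 also: plate controls were DMSO wells with enzyme plus substrate for no effect and substrate without enzyme for full effect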
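Test system: LMPTP-A phosphatase enzyme. Amount: LMPTP-A at 0.625 nM final in the reaction. Reagent: OMFP substrate, 400 µM final. Times: 50 min at room temperature. Signal: endpoint fluorescence intensity from OMFP dephosphorylation. Read-out basis: % inhibition. Benchmarks: no-enzyme and uninhibited controls.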
NadD inh: inhibitors of S. aureus NadD, primary screen, biochemical, colorimetric, uHTS. Nicotinate-nucleotide adenylyltransferase NadD (Staphylococcus aureus N315). purified NadD enzyme, colorimetric absorbance read-out. inhibition, % at 20 µM. actives 0.78% (n = 360,000); in the data active = inhibition above about 26%
Scp-1 conf: Scp-1 phosphatase inhibitors, retest, confirmation, biochemical, colorimetric, single concentration | actives 61% (n = 2,500) | shares compounds with Scp1 inh | AID 540281, 2011 | inhibition, % at 20 µM | recombinant SCP-1 catalytic domain, phosphate release, malachite green absorbance;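 also: plate controls were DMSO with enzyme for no effect and buffer wells lacking enzyme for full effect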
MG interference: colorimetric readout interference by compounds, confirmation, artefact control for Scp-1 inhibitor project, biochemical, single concentration; shares compounds with Scp1 inh; Colorimetric interference counterscreen, malachite green absorbance 630 nm; apparent inhibition (interference), % at 20 µM; 2,500 tested, under 10 active; AID 540313, 2011;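 also: compounds added after enzyme reaction finished so only phosphate colour detection is probed; plate controls were DMSO wells with completed Scp-1 reaction for no effect and substrate wells lacking enzyme for full effect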
Scp1 DSF: Scp-1 binding by thermal shift, confirmation, orthogonal assay for Scp-1 inhibitor project, biophysical, differential scanning fluorimetry | shares compounds with Scp1 inh | Recombinant SCP1, Sypro Orange thermal shift Tm | AID 540329, 2011 | actives 25% (n = 1,500) | thermal shift relative to vanadate control, % at 40 µM;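 active = substances whose mean melting-temperature shift, as a percentage of the reference inhibitor's shift, reaches about 5.3%, limit read from the data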;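 also: 0% = Tm of DMSO wells and 100% = Tm with sodium orthovanadate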
Starred values were filed as active, the others as inactive.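 The calls were made as follows, unless noted: active = inhibition of at least 30% at 20 µM; inactive = the rest.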

What do the screens show for `COc1ccccc1CN1CC(C(=O)NCc2cc(C(C)C)no2)CCC1=O` (centres undefined)?
SUMO1-SIM PPI: 5; Scp1 inh: 70*; DNMT1 block: 1; STEP inh: -4; LMPTP inh: -1; NadD inh: 1; Scp-1 conf: -8; MG interference: -10

Results for COc1ccc(-n2c(C)cc(/C=C3\C(=O)NN(c4ccccc4)C3=O)c2C)cc1 ?
SUMO1-SIM PPI: -17; Scp1 inh: -6; DNMT1 block: -13; STEP inh: -1; LMPTP inh: 2; NadD inh: 12

What do the screens show for `O=c1c(O)c(-c2ccc(O)cc2)oc2cc(O)cc(O)c12`?
SUMO1-SIM PPI: -23; Scp1 inh: 53*; DNMT1 block: 3; STEP inh: -7; LMPTP inh: 1; NadD inh: -3; Scp-1 conf: 54*; MG interference: -4; Scp1 DSF: 9.2*

How did C[C@@H]1CN([C@H](C)CO)C(=O)Cc2cc(NS(=O)(=O)c3cn(C)cn3)ccc2O[C@H]1CN(C)S(=O)(=O)c1ccc(Cl)cc1 do in these assays?
SUMO1-SIM PPI: 1; Scp1 inh: 65*; DNMT1 block: 4; STEP inh: -1; LMPTP inh: 0; NadD inh: 3; Scp-1 conf: 0; MG interference: -20

Results for NS(=O)(=O)c1ccc(NC(=O)CSc2nnc(NC3CC3)s2)cc1 ?
SUMO1-SIM PPI: 12; Scp1 inh: 87*; DNMT1 block: 34; STEP inh: 12; LMPTP inh: 0; NadD inh: 2; Scp-1 conf: 47*; MG interference: -24; Scp1 DSF: 2

How did C[C@H](CO)N1C[C@H](C)[C@@H](CN(C)C(=O)Nc2ccccc2)Oc2ccc(NS(=O)(=O)c3cn(C)cn3)cc2C1=O do in these assays?
SUMO1-SIM PPI: 5; Scp1 inh: 71*; DNMT1 block: 12; STEP inh: 2; LMPTP inh: -2; NadD inh: -3; Scp-1 conf: 0; MG interference: -10

What do the screens show for `COC(=O)c1sc(NC(=O)/C=C/c2ccc(C)cc2)nc1C`?
SUMO1-SIM PPI: -3; Scp1 inh: -4; DNMT1 block: -6; STEP inh: -1; LMPTP inh: 16; NadD inh: -8

How did C[N+](C)(C)CC/C=C1/c2ccccc2CSc2ccccc21 do in these assays?
SUMO1-SIM PPI: 3; Scp1 inh: 77*; DNMT1 block: -3; STEP inh: 2; LMPTP inh: 0; NadD inh: 13; Scp-1 conf: 82*; MG interference: -13; Scp1 DSF: -4

How did O=C(O)c1cc(-c2ccc(/C=N/NC(=S)Nc3ccccc3)o2)ccc1Cl do in these assays?
SUMO1-SIM PPI: 22; Scp1 inh: 52*; DNMT1 block: 18; STEP inh: 1; LMPTP inh: 1; NadD inh: -3; Scp-1 conf: 59*; MG interference: -2; Scp1 DSF: 12*

What do the screens show for `CCOc1cc(C2C3=C(CC(C)(C)CC3=O)N(CCOC)C3=C2C(=O)CC(C)(C)C3)ccc1OC`?
SUMO1-SIM PPI: -2; Scp1 inh: 54*; DNMT1 block: 0; STEP inh: -1; LMPTP inh: -1; NadD inh: 10; Scp-1 conf: -2; MG interference: -6

Results for CCCc1ccc(C(=O)NNC(=O)c2ccc(Cl)cc2)cc1 ?
SUMO1-SIM PPI: 3; Scp1 inh: 94*; DNMT1 block: 12; STEP inh: 4; LMPTP inh: 25; NadD inh: 1; Scp-1 conf: 74*; MG interference: -15; Scp1 DSF: -3

How did CCC(=O)OCC(=O)Nc1cc([N+](=O)[O-])ccc1OC do in these assays?
SUMO1-SIM PPI: -14; Scp1 inh: 6; DNMT1 block: -1; STEP inh: -1; LMPTP inh: -1; NadD inh: -1

How did Cc1nc(N2CCN(C)CC2)c2cc(-c3ccccc3)sc2n1 do in these assays?
SUMO1-SIM PPI: -2; Scp1 inh: -9; DNMT1 block: -1; STEP inh: -2; LMPTP inh: 0; NadD inh: -2

Results for CCCc1c(-c2ccc(F)cc2F)ncn1Cc1cccc(-c2ccccc2)c1 ?
SUMO1-SIM PPI: 2; LMPTP inh: 8

How did O=C(NCc1ccc2c(c1)OCO2)C1CC(=O)N(CCc2ccccc2)C1 (centres undefined) do in these assays?
SUMO1-SIM PPI: 7; Scp1 inh: -10; DNMT1 block: -2; STEP inh: 6; LMPTP inh: -2; NadD inh: -1; Scp-1 conf: -8; MG interference: -8

Results for Cc1noc(C)c1NC(=O)N(C)C[C@H]1Oc2ccc(NS(=O)(=O)c3cn(C)cn3)cc2C(=O)N([C@H](C)CO)C[C@@H]1C ?
SUMO1-SIM PPI: 2; Scp1 inh: 64*; DNMT1 block: 6; STEP inh: 0; LMPTP inh: -1; NadD inh: 5; Scp-1 conf: 3; MG interference: -9

Source: PubChem BioAssay (Sanford-Burnham Center for Chemical Genomics)
